What is called IC50 is the concentration that gives 50% inhibition. Lower therefore signals greater potency.

For 12 compounds, IC50 results are on record in ChEMBL document CHEMBL1143577, “Syntheses and biological activities of rebeccamycin analogues with uncommon sugars” (J Med Chem, 2005).

The subject of one assay is K562. In words: Inhibitory concentration against […] leukemia cell line in MTS assay. The conditions noted are these: Homo sapiens. In kind it is functional, cell-based. In a few lines:
(§1)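 Cells grown in RPMI 1640 with 10% FBS, 1% nonessential amino acids, penicillin-streptomycin, 37 °C, 5% CO2. Exponentially growing cells were then exposed to a range of compound concentrations for 72 h. MTS (2 mg/mL) plus PMS (25 µM) was added for 3 h, and absorbance was read at 490 nm. IC50 came from dose-response curves of % growth versus untreated control.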

A further assay deals with SW-620. Kind of assay: Inhibitory concentration against SW620 colorectal carcinoma cell line in MTS assay. Format: functional, cell-based, Homo sapiens. In a few lines:
as §1

As to `CC1OC(n2c3ccccc3c3c4c(c5c6ccccc6[nH]c5c32)C(=O)OC4=O)CC(N)C1O` (stereo not drawn), the IC50 is 55 µM in the assay on K562 and > 100 µM in the assay on SW-620 (Homo sapiens, SW-620).
On to `CN1C(=O)c2c(c3c4ccccc4n(C4CC(O)C(O)C(CO)O4)c3c3[nH]c4ccccc4c23)C1=O` (stereo not drawn), for which the IC50 with K562 worked out at 12 µM; with SW-620 (Homo sapiens, SW-620), 13 µM.
With `CC1OC(n2c3ccccc3c3c4c(c5c6ccccc6[nH]c5c32)C(=O)N(N)C4=O)CC(O)C1O` (stereo not drawn), the IC50 with K562 was > 100 µM; in the assay with SW-620 (Homo sapiens, SW-620), > 100 µM.
On to `CN1C(=O)c2c(c3c4ccccc4[nH]c3c3[nH]c4ccccc4c23)C1=O`, for which the IC50 with K562 is 40 µM; in the assay on SW-620 (Homo sapiens, SW-620), > 100 µM.
In the same order, the values of `O=C1c2c(c3c4ccccc4n(C4OC(COCc5ccccc5)C(OCc5ccccc5)C(OCc5ccccc5)C4OCc4ccccc4)c3c3[nH]c4ccccc4c23)C(=O)N1CCCn1ccnc1` (stereo not drawn) are > 50 µM and > 50 µM.
Consider `CN1C(=O)c2c(c3c4ccccc4n(C4OC(CO)C(O)C(O)C4O)c3c3[nH]c4ccccc4c23)C1=O` (stereo not drawn), for which the IC50 with K562 was determined as 3 µM; in the assay with SW-620 (Homo sapiens, SW-620), 5 µM.
In the same order, the values of `CC1OC(n2c3ccccc3c3c4c(c5c6ccccc6[nH]c5c32)C(=O)OC4=O)CC(NCc2ccccc2)C1O` (stereo not drawn) are 53 µM and 76 µM.
For `O=C1c2c(c3c4ccccc4n(C4OC(CO)C(O)C(O)C4O)c3c3[nH]c4ccccc4c23)C(=O)N1CCCn1ccnc1` (stereo not drawn), the concentration for half-maximal inhibition (IC50) came out at 4 µM in the assay with K562 and 2 µM in the assay with SW-620 (Homo sapiens, SW-620).
As to `CC1OC(n2c3ccccc3c3c4c(c5c6ccccc6[nH]c5c32)C(=O)N(C)C4=O)CC(NCc2ccccc2)C1O` (stereo not drawn), the IC50 is 34 µM in the assay on K562 and > 100 µM in the assay on SW-620 (Homo sapiens, SW-620).
With `CC1OC(n2c3ccccc3c3c4c(c5c6ccccc6[nH]c5c32)C(=O)N(C)C4=O)CC(O)C1O` (stereo in doubt; 5), the IC50 in the assay on K562 came to 26 µM; with SW-620 (Homo sapiens, SW-620) it was 24 µM.
In turn, `CC1OC(n2c3ccccc3c3c4c(c5c6ccccc6[nH]c5c32)C(=O)N(C)C4=O)CC(O)C1O` (stereo in doubt; 6) returned an IC50 in the assay on SW-620 (sw-620) of 34 µM.
In the case of `CO[C@H]1[C@H](O)[C@@H](O)[C@H](n2c3c(Cl)cccc3c3c4c(c5c6cccc(Cl)c6[nH]c5c32)C(=O)NC4=O)O[C@@H]1CO` [REBECCAMYCIN], the IC50 with K562 amounted to 6 µM; in the assay on SW-620 (Homo sapiens, SW-620) it was 4 µM.
